Reference: ChEMBL document CHEMBL2375359, “Synthesis and antibacterial evaluation of novel pleuromutilin derivatives” (2013)
Converted amounts (≈) assume the structure as drawn.

Tests used:
Assay type in all cases: functional
[1] = system: Escherichia coli; experiment: Antibacterial activity against Escherichia coli after 48 hrs by agar dilution method
How it was run: (§1)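 Agar dilution per NCCLS on clinical isolates. 2-fold serial dilutions of compound (2 mL) mixed into 18 mL hot Mueller-Hinton agar. Inoculum from blood slants, adjusted to approx. 10⁵–10⁶ cfu/mL in sterile 0.90% NaCl, then spotted onto the plates. Incubated 36.5 °C, 48 h. MIC is the lowest concentration giving complete growth inhibition. Run in triplicate at pH 7.40.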

[2] = system: Streptococcus agalactiae; experiment: Antibacterial activity against Streptococcus agalactiae at 160 ug/ml after 24 hrs by Oxford cup assay; conditions: read-out: IZ
How it was run: (§2)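 Oxford cup diffusion with clinical isolates. Inoculum made in 0.9% saline to a McFarland standard and spread evenly on nutrient agar. Compound solutions, prepared as for the agar dilution test, were added at the stated concentration to Oxford cups set equidistant on the agar surface. Inhibition zones were measured after 24 h at 37 °C.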

[3] = system: Staphylococcus epidermidis; experiment: Antibacterial activity against methicillin-resistant Staphylococcus epidermidis at 160 ug/ml after 24 hrs by Oxford cup assay; conditions: read-out: IZ
How it was run: (§3)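 Oxford cup diffusion: clinical isolate inoculum in 0.9% saline set by McFarland standard, spread evenly on nutrient agar. Cups placed equidistant on the surface and filled with compound solutions prepared as for the agar dilution test, at several concentrations. Inhibition zone measured after 24 h at 37 °C.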

[4] = system: Staphylococcus aureus; experiment: Antibacterial activity against methicillin-resistant Staphylococcus aureus at 160 ug/ml after 24 hrs by Oxford cup assay; conditions: read-out: IZ; how it was run: as §3
[5] = system: Staphylococcus aureus; experiment: Antibacterial activity against methicillin-resistant Staphylococcus aureus after 48 hrs by agar dilution method
How it was run: (§4)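 Agar dilution per NCCLS: 2-fold serial dilutions incorporated into hot Mueller-Hinton agar. Clinical isolates grown from blood slants, suspended in sterile 0.90% NaCl to about 10⁵–10⁶ cfu/mL, spotted onto plates. Incubation 36.5 °C, 48 h. MIC taken as the lowest concentration giving complete growth inhibition. Run in triplicate at pH 7.40.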

[6] = system: Escherichia coli; experiment: Antibacterial activity against Escherichia coli at 80 ug/ml after 24 hrs by Oxford cup assay; conditions: read-out: IZ; how it was run: as §2
[7] = system: Escherichia coli; experiment: Antibacterial activity against Escherichia coli at 160 ug/ml after 24 hrs by Oxford cup assay; conditions: read-out: IZ; how it was run: as §2
[8] = system: Staphylococcus aureus; experiment: Antibacterial activity against methicillin-resistant Staphylococcus aureus at 80 ug/ml after 24 hrs by Oxford cup assay; conditions: read-out: IZ; how it was run: as §3
[9] = system: Streptococcus agalactiae; experiment: Antibacterial activity against Streptococcus agalactiae after 48 hrs by agar dilution method; how it was run: as §1
[10] = system: Staphylococcus epidermidis; experiment: Antibacterial activity against methicillin-resistant Staphylococcus epidermidis at 320 ug/ml after 24 hrs by Oxford cup assay; conditions: read-out: IZ; how it was run: as §3
[11] = system: Streptococcus agalactiae; experiment: Antibacterial activity against Streptococcus agalactiae at 320 ug/ml after 24 hrs by Oxford cup assay; conditions: read-out: IZ; how it was run: as §2
[12] = system: Staphylococcus epidermidis; experiment: Antibacterial activity against methicillin-resistant Staphylococcus epidermidis at 80 ug/ml after 24 hrs by Oxford cup assay; conditions: read-out: IZ; how it was run: as §3
[13] = system: Escherichia coli; experiment: Antibacterial activity against Escherichia coli at 320 ug/ml after 24 hrs by Oxford cup assay; conditions: read-out: IZ; how it was run: as §2
[14] = system: Staphylococcus epidermidis; experiment: Antibacterial activity against methicillin-resistant Staphylococcus epidermidis after 48 hrs by agar dilution method; how it was run: as §4
[15] = system: Staphylococcus aureus; experiment: Antibacterial activity against methicillin-resistant Staphylococcus aureus at 320 ug/ml after 24 hrs by Oxford cup assay; conditions: read-out: IZ; how it was run: as §3
[16] = system: Streptococcus agalactiae; experiment: Antibacterial activity against Streptococcus agalactiae at 80 ug/ml after 24 hrs by Oxford cup assay; conditions: read-out: IZ; how it was run: as §2

| SMILES | MIC [1] [µg/mL] | zone of inhibition at 160 µg/mL [2] [mm] | zone of inhibition at 160 µg/mL [3] [mm] | zone of inhibition at 160 µg/mL [4] [mm] | MIC [5] [µg/mL] | zone of inhibition at 80 µg/mL [6] [mm] | zone of inhibition at 160 µg/mL [7] [mm] | zone of inhibition at 80 µg/mL [8] [mm] | MIC [9] [µg/mL] | zone of inhibition at 320 µg/mL [10] [mm] | zone of inhibition at 320 µg/mL [11] [mm] | zone of inhibition at 80 µg/mL [12] [mm] | zone of inhibition at 320 µg/mL [13] [mm] | MIC [14] [µg/mL] | zone of inhibition at 320 µg/mL [15] [mm] | zone of inhibition at 80 µg/mL [16] [mm] |
| --- | --- | --- | --- | --- | --- | --- | --- | --- | --- | --- | --- | --- | --- | --- | --- | --- |
| C=C[C@]1(C)C[C@@H](OC(=O)CSC(C)(C)CNC(=O)c2ccccc2Cl)[C@]2(C)[C@H](C)CC[C@]3(CCC(=O)[C@H]32)[C@@H](C)[C@@H]1O | 4 (≈ 6.62 µM) | 11.2 | 12.2 | 12.2 | 0.5 (≈ 0.827 µM) | 11.3 | 11.9 | 14.1 | 8 (≈ 13.2 µM) | 13.4 | 10.8 | 11.4 | 14.5 | 1 (≈ 1.65 µM) | 14.2 | 10.6 |
| C=C[C@]1(C)C[C@@H](OC(=O)CSC(C)(C)CNC(=O)c2ccc(OC)cc2)[C@]2(C)[C@H](C)CC[C@]3(CCC(=O)[C@H]32)[C@@H](C)[C@@H]1O | 1 (≈ 1.67 µM) | 15.9 | 15.2 | 18.4 | 0.25 (≈ 0.417 µM) | 15.7 | 17.1 | 15.3 | 0.5 (≈ 0.834 µM) | 18.3 | 16.6 | 14.4 | 18.5 | 2 (≈ 3.33 µM) | 19.7 | 16 |
| C=C[C@]1(C)C[C@@H](OC(=O)CSC(C)(C)CNC(=O)[C@H](N)C(C)C)[C@]2(C)[C@H](C)CC[C@]3(CCC(=O)[C@H]32)[C@@H](C)[C@@H]1O [VALNEMULIN] | 0.5 (≈ 0.885 µM) | 14.5 | 25.9 | 22.9 | 0.125 (≈ 0.221 µM) | 19.5 | 23.7 | 20.4 | 0.5 (≈ 0.885 µM) | 27.5 | 15.8 | 22.6 | 24.5 | 0.5 (≈ 0.885 µM) | 25.8 | 12.8 |
| C=C[C@]1(C)C[C@@H](OC(=O)CSC(C)(C)CNC(=O)c2cc3ccccc3[nH]2)[C@]2(C)[C@H](C)CC[C@]3(CCC(=O)[C@H]32)[C@@H](C)[C@@H]1O | 16 (≈ 26.3 µM) | 9.62 | 8.84 | 8.77 | 2 (≈ 3.28 µM) | 8.87 | 9.52 | 9.05 | 8 (≈ 13.1 µM) | 9 | 9.25 | 10.3 | 10.8 | 16 (≈ 26.3 µM) | 8.52 | 9.31 |
| C=C[C@]1(C)C[C@@H](OC(=O)CSC(C)(C)CNC(=O)OCC(C)C)[C@]2(C)[C@H](C)CC[C@]3(CCC(=O)[C@H]32)[C@@H](C)[C@@H]1O | 16 (≈ 28.3 µM) | 9.01 | 11 | 9.56 | 2 (≈ 3.53 µM) | 9.91 | 9.55 | 9.64 | 4 (≈ 7.07 µM) | 11.1 | 10.2 | 10.6 | 10.3 | 8 (≈ 14.1 µM) | 10.9 | 9.85 |
| C=C[C@]1(C)C[C@@H](OC(=O)CSC(C)(C)CNC(=O)c2cccc(OC)c2)[C@]2(C)[C@H](C)CC[C@]3(CCC(=O)[C@H]32)[C@@H](C)[C@@H]1O | 8 (≈ 13.3 µM) | 12.4 | 11.7 | 13 | 2 (≈ 3.33 µM) | 12.2 | 13.3 | 11.8 | 4 (≈ 6.67 µM) | 12.5 | 13.4 | 11.4 | 14.3 | 32 (≈ 53.3 µM) | 12.8 | 12.6 |
| C=C[C@]1(C)C[C@@H](OC(=O)CSC(C)(C)CNC(=O)c2cccc(N)c2)[C@]2(C)[C@H](C)CC[C@]3(CCC(=O)[C@H]32)[C@@H](C)[C@@H]1O | 8 (≈ 13.7 µM) | 9.8 | 9.72 | 10.8 | 2 (≈ 3.42 µM) | 9.94 | 12.5 | 9.56 | 0.5 (≈ 0.855 µM) | 11.2 | 9.66 | 9.63 | 10.7 | 1 (≈ 1.71 µM) | 10.2 | 8.86 |
| C=C[C@]1(C)C[C@@H](OC(=O)CSC(C)(C)CNC(=O)c2cccc(C)c2)[C@]2(C)[C@H](C)CC[C@]3(CCC(=O)[C@H]32)[C@@H](C)[C@@H]1O | 8 (≈ 13.7 µM) | 13 | 10.8 | 13.2 | 1 (≈ 1.71 µM) | 11.3 | 13.7 | 11.2 | 2 (≈ 3.43 µM) | 12.4 | 13.6 | 9.9 | 15.5 | 16 (≈ 27.4 µM) | 13.1 | 13 |
| C=C[C@]1(C)C[C@@H](OC(=O)CSC(C)(C)CNC(=O)c2ccccc2N)[C@]2(C)[C@H](C)CC[C@]3(CCC(=O)[C@H]32)[C@@H](C)[C@@H]1O | 2 (≈ 3.42 µM) | 11.8 | 16 | 18.9 | 1 (≈ 1.71 µM) | 13.1 | 13.7 | 16.6 | 0.5 (≈ 0.855 µM) | 17.4 | 11.9 | 15.3 | 13.8 | 0.5 (≈ 0.855 µM) | 19.6 | 12 |
